PPC-1+TRAIL kill = compounds killing PPC-1 cancer cells with TRAIL present (potentiator screen, no TRAIL-free arm) | PPC-1 cells + TRAIL, ATPLite viability luminescence | cell killing (% activity), % at 4 µM or 5 µM | actives 0.41% (n = 220,000) | AID 1443;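 active means cell killing above 50% in the first pass at 4 µM, then a duplicate retest at 5 µM averaging 50% or more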;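 further: plate controls were cells with TRAIL plus DMSO for no effect and medium-only wells lacking cells for full effect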
FLuc inhib CS = Photinus pyralis luciferase inhibition counter-screen | inhibition, % at 10 µM | AID 1006 | P08659 | actives 1.5% (n = 200,000) | ATPLite firefly luciferase biochemical luminescence, 10 min;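 active means inhibition above about 50% when tested at 10 µM, limit read from the data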
Target sequence (P08659 whole entry, looked up): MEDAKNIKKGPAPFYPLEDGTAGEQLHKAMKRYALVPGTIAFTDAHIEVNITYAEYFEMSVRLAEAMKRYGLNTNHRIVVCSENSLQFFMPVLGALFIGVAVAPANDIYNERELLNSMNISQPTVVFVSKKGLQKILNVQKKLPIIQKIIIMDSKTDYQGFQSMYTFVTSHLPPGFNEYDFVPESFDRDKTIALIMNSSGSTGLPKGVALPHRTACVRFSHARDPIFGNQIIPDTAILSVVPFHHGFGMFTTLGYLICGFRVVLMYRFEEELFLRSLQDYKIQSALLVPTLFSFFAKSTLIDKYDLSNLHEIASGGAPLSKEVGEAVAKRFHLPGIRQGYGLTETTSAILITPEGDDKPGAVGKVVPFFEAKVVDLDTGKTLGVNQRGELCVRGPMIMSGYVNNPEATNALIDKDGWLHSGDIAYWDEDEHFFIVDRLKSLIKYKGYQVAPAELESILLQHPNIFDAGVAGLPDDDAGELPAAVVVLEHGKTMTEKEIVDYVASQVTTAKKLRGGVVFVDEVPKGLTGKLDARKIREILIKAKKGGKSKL
HSP90 refold inh = blocks HSP90-mediated luciferase refolding in reticulocyte lysate; Rabbit reticulocyte lysate, luciferase refolding luminescence, 3 h; inhibition, % at 5.6 µM; actives 0.91% (n = 290,000);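 active means inhibition above the screen-wide mean plus 3 SD, computed separately per campaign, cut at about 16% in these data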;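 further: 0% = DMSO wells and 100% = 60 µM geldanamycin wells; inhibitors lower the luminescence because luciferase stays unfolded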
TRAIL sens C8 = sensitizes caspase-8 expressing cells to TRAIL; NB7+C8 cells + TRAIL, ATPlite viability luminescence; inhibition (viability loss, TRAIL sensitization), % at 10 µM; actives 1% (n = 360,000); AID 624354;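 active means compounds causing at least 50% loss of cell viability in the single-dose screen, relative to plate controls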
FLuc act counter = firefly luciferase counter-screen for stimulation assays; activation factor at 10 µM; P08659; AID 1027; 200,000 tested, under 10 active; ATPlite luciferase biochemical, luminescence, 10 min; 0 = ATP-free wells, 1 = DMSO control;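 active means luciferase activation factor, scaled between plate controls, of at least 2 with compound at 10 µM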
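Assay system: Luciferase/luciferin reagent mix; Medium: PBS as buffer for the ATP substrate; Dosing: test compounds dosed from 2 mM stocks in 100% DMSO; Times: 10 min, room temperature; Signal: luminescence from luciferase reaction; Read-out: luciferase activation; Controls: No-ATP low control, compound-free enzyme-plus-ATP high control.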
* = called active by the depositor; . = not tested or not shown. Sampled rows, rich in hits. Any-hit rate of the full collection: about 2%.

SMILES | PPC-1+TRAIL kill | FLuc inhib CS | HSP90 refold inh | TRAIL sens C8 | FLuc act counter
CNc1cc([N+](=O)[O-])ccc1N/C=C/C(=O)c1cccs1 | 6 | -4 | 1 | -1 | 1
COc1ccc(C(=O)O/N=C(/c2cccs2)C(C)(C)C)cc1 | 6 | . | -1 | 0 | .
Cc1ccc(-n2nc3c(n2)/C(=N/O)CC/C3=N\O)cc1 | 11 | 67* | 1 | 37 | 0.3
COc1ccc(CC(=O)NNC(=O)c2nn(Cc3ccccc3)c(=O)c3ccccc23)cc1OC | 24 | . | 2 | -13 | .
Clc1ccc(CON/C=N/c2ncnc3sccc23)cc1 | 8 | -8 | 17* | 4 | 1.1
COc1cccc(/C=C/C(=O)c2ccc[nH]2)c1 | 35 | 52* | -4 | 9 | 0.5
Cc1nnc(N2CCOCC2)c2nn(-c3ccccc3)c(C)c12 | 8 | -4 | 2 | -11 | 1
Cc1cc(=O)oc2cc(NC(=S)NNC(=O)c3c(Cl)cnn3C)ccc12 | . | . | -1 | 0 | .
COC(=O)c1ccc(N=Nc2ccccc2)cc1 | 11 | 60* | -5 | 7 | 0.4
COc1ccc(C(=O)NC2CCSc3ccccc32)cc1S(=O)(=O)N1CCOCC1 (stereo not drawn) | . | . | . | 7 | .
CCOC(=O)c1sc(NC(=O)c2ccccc2)cc1C | 40 | 69* | -6 | 50* | 0.3
CC(C)Sc1cc(Cl)nc(NC(=O)Nc2ccccc2)n1 | . | . | 2 | 91* | .
C=CCN1C(=O)C(=Cc2ccc3c(c2)CCC3)SC1=S | . | . | . | 92* | .
Cc1ccc(Nc2nc(C)cc(C)c2C#N)c(C)c1 | . | . | . | -28 | .
O=C1OCC(CO)(CO)N=C1NNc1cc(Cl)ccc1Cl | 13 | -4 | 1 | -6 | 1
Cc1ccc2c(c1)COc1c3ccc(C(=O)N4CCCCC4)cc3nn1-2 | 22 | . | . | 34 | .
CC(=O)Nc1cccc(-c2cn3ccc(C)cc3n2)c1 | 27 | 76* | 2 | 47 | 0.2
Oc1ccc(/C=N/Nc2nn3cnnc3c3ccccc23)cc1 | 34 | . | 4 | 63* | .
COC(=O)Cc1ccc(NC(=S)Nc2cccc(C)n2)cc1 | 6 | -2 | -3 | 4 | 1
Cc1nn(-c2ccccc2)c2sc(C(=O)O)cc12 | 4 | 2 | 3 | -7 | 1
CC(C)c1ccc(-c2nnc(N)s2)cc1 | 58* | 80* | -2 | 58* | 0.2
Cc1ccc(NC(=O)c2nnn(-c3ccc4c(c3)OCCO4)c2N)cc1 | . | . | -6 | 13 | .
C=C1CCc2c([nH]c3ccc(OCC(C)C)cc23)C1=O | . | . | -1 | 89* | .
CC(=O)N1N=C(c2ccco2)CC1c1ccco1 (stereo not drawn) | . | . | 3 | -3 | .
CCOC(=O)Cc1csc(NC(=O)/C=C\c2ccccc2Cl)n1 | 35 | 56* | -1 | 42 | 0.4
SMILES | PPC-1+TRAIL kill | FLuc inhib CS | HSP90 refold inh | TRAIL sens C8 | FLuc act counter
O=C(O)c1cc(-c2ccc3c(c2)OCO3)nc2ccc(Br)cc12 | 27 | 72* | -1 | 20 | 0.3
Cc1ccc(-c2cc3nc4c(c(=O)n3[nH]2)CCCC4)cc1 | . | . | 1 | 60* | .
N#C/C(=C(/O)c1ccc(-c2cccc([N+](=O)[O-])c2)o1)c1nc2ccccc2s1 | 25 | 66* | -5 | 31 | 0.3
Cn1cccc1C(=O)NC(=O)CSc1nc2ccccc2s1 | 21 | -6 | 0 | 16 | 1.1
O=C(Nc1ccc2c(c1)OCCO2)c1coc2ccccc2c1=O | 0 | 97* | 5 | -2 | 0
O=C(NCCN1CCC(n2c(=O)[nH]c3ccccc32)CC1)N1c2ccccc2Sc2ccccc21 | . | . | . | 23 | .
Cc1nc2oc3ccc(Cl)cc3c(=O)c2cc1C(=O)O | . | . | -2 | 14 | .
c1ccc(CSc2nc3ccccc3[nH]2)cc1 | 24 | . | 3 | 26 | .
CCN(CC)c1ccc(/C=C(/C#N)c2nc3ccccc3[nH]2)c(OC(C)C)c1 | 10 | 11 | 16* | 42 | 0.9
CS(=O)(=O)N1CCC(C(=O)Nc2ccc(Cl)cc2Cl)CC1 | . | . | . | -4 | .
Cc1ccc(NS(=O)(=O)c2cc(NC(=O)c3ccc4c(c3)NC(=O)CS4)ccc2C)c(C)c1 | 19 | -7 | 17* | 16 | 1.1
CC(=O)c1ccccc1OCC(O)CN1CCN(CCN2C(=O)c3cccc4cccc(c34)C2=O)CC1 (stereo not drawn) | 27 | -3 | 3 | 60* | 1
COc1cccc(NC(=O)n2ncc3c(C)cccc32)c1 | . | . | 35* | 53* | .
Cc1ccc(S(=O)(=O)NCCn2cnc([N+](=O)[O-])n2)cc1 | . | . | 2 | -5 | .
CC(C#N)(NC(=O)CN1CCN(S(=O)(=O)c2ccccc2C#N)CC1)C1CC1 (stereo not drawn) | . | . | . | 1 | .
O=C(c1ccncc1)N1CCN(c2cc(-c3ccccc3)nc3cc(-c4cccc(Cl)c4)nn23)CC1 | . | . | . | 70* | .
c1ccc2c(c1)Cn1c-2nc2ccccc21 | 26 | 64* | 5 | 26 | 0.4
Cc1cccc(-c2cc3c(nn2)-c2ccccc2C3=O)c1 | 35 | 62* | 4 | 45 | 0.4
Cc1ccc(NC(=O)c2cc3ccccc3o2)nc1 | . | . | . | 59* | .
C#CCN(C[C@H]1[C@H](OC(=O)Nc2c(C)noc2C)[C@H](OC(=O)Nc2c(C)noc2C)C[C@@H](C(=O)OC)[C@H]1C(=O)OC)S(=O)(=O)c1ccc(C)cc1 | . | . | . | -11 | .
O=C1C(N2CCOCC2)=C(n2nnc3ccccc32)C(=O)c2ccccc21 | 35 | 3 | 41* | 94* | 1
CC(=O)Nc1ccc2nc(-c3ccco3)[nH]c2c1 | 10 | 34 | -1 | -6 | 0.7
O=C(/C=C/c1ccco1)Oc1cc(Br)cc(/C=N/NC(=O)c2ccccc2O)c1 | 52* | 0 | -1 | 44 | 1
Cn1cnc(S(=O)(=O)N2CCCCC2c2cc(C(=O)Nc3ccc(F)c(Cl)c3)no2)c1 (stereo not drawn) | . | . | . | 8 | .
O=C1[C@H]2[C@@H](/C=C/c3ccccc3)N3C(=O)CN(CC4CC4)C(=O)[C@@]3(Cc3ccccc3)[C@H]2C(=O)N1c1ccccc1 | . | . | -2 | 55* | .
SMILES | PPC-1+TRAIL kill | FLuc inhib CS | HSP90 refold inh | TRAIL sens C8 | FLuc act counter
CC(C)Oc1ccc(S(=O)(=O)N2CCOCC2)cc1NC(=O)c1ccc(Cl)c(S(=O)(=O)N2CCOCC2)c1 | . | . | . | -6 | .
Cc1nn(-c2ccccc2)c(N2CCCC2)c1/C=N/NC(=S)Nc1ccccc1F | -15 | 7 | 10 | 22 | 0.9
C/C(=N\OC(=O)c1c(-c2c(F)cccc2Cl)noc1C)c1nccs1 | 25 | -3 | -4 | -4 | 1
CCCn1c(C)cc(C(=O)CN2C(=O)c3ccccc3S2(=O)=O)c1C | . | . | . | 58* | .
O=[N+]([O-])c1ccc2oc(-c3ccccc3)nc2c1 | -2 | 18 | 1 | 4 | 0.8
Cc1cc(N)n2nc(C)c(-c3ccc(Cl)cc3)c2n1 | 17 | -6 | 1 | -13 | 1.1
CCOC(=O)c1sc(NC(=O)c2ccc(S(=O)(=O)N(C)C)cc2)cc1C | 39 | -4 | -1 | 9 | 1
CC1=C(C(=O)N(C(C)C)C(C)C)CC(CC(=O)NC2CCCC2)C(=O)N1Cc1ccc(F)cc1 (stereo not drawn) | . | . | . | 1 | .
